Compound activity: PubChem, The Scripps Research Institute Molecular Screening Center
Hits are enriched below; roughly 1.9% of the tested compounds scored in any of these assays.
CHRM4 PAM – human M4 muscarinic receptor positive allosteric modulators, primary screen, CHO-K1 cells, Fluo-8 calcium fluorescence; Muscarinic acetylcholine receptor M4 (Homo sapiens), P08173; CHO-K1 hM4/Gqi5, ACh EC20; 0% = ACh EC20, 100% = maximal ACh; activation, % at 3 µM; 360,000 tested, 0.4% active; AID 624126, 2012;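 active = activation above its plate's cutoff, the mean activation of sample wells plus 3 SD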
M5 antag – human M5 muscarinic receptor antagonists, primary screen, CHO cells, Fluo-8 calcium fluorescence; 360,000 tested, 0.59% active; inhibition, % at 3 µM; CHO-hM5 cells, ACh EC80;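 active = inhibition above a per-plate cutoff, the mean of that plate's test compounds plus 3 SD, cut at about 27% in these data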
Target sequence (P08912 whole entry, looked up): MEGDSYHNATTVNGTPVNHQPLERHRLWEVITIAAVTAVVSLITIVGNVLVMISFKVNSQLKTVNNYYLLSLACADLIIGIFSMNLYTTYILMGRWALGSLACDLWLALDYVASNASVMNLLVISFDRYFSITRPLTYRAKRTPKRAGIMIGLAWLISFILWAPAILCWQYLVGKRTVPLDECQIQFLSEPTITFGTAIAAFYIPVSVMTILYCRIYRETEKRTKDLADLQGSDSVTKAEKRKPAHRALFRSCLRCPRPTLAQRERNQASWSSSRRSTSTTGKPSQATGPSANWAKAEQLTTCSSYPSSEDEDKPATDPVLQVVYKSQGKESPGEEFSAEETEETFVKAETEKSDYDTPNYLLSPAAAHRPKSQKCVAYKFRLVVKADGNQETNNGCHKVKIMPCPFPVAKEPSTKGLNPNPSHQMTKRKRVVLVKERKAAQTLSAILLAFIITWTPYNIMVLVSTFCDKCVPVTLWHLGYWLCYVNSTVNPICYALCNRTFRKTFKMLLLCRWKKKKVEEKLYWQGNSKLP
M4 ag – human M4 muscarinic receptor agonists, primary screen, CHO-K1 cells, Fluo-8 calcium fluorescence; Muscarinic acetylcholine receptor M4 (Homo sapiens), P08173; CHO-K1 hM4/Gqi5; vehicle 0%, full acetylcholine response 100%; activation, % at 3 µM; 360,000 tested, 0.14% active; AID 624127, 2012;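 active = activation above the run mean over all test wells plus 3 SD, cut at about 32% in these data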;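 also: peak over basal fluorescence ratio per well then scaled between controls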
CHRM5 PAM – human M5 muscarinic receptor positive allosteric modulators, primary screen, CHO-K1 cells, Fluo-8 calcium fluorescence; 360,000 tested, 0.3% active; CHO-K1 hM5, ACh EC20 PAM; 0% = ACh EC20, 100% = ACh EC100; AID 624038, 2012; activation, % at 3 µM;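 active = activation above the run cutoff, the mean activation of all test compounds plus 3 SD, cut at about 18% in these data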
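system = human M5 receptor in CHO-K1 cells | reagent = EC20 acetylcholine as agonist stimulus | compound dosing = single-point, 3 µM nominal | incubation = Fluo-8 loading 80 min at 37 °C plus 30 min room temperature | detection = Fluo-8 calcium dye fluorescence, kinetic read | benchmarks = low control EC20 acetylcholine (0%), high control EC100 acetylcholine (100%)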
M5 ag – human M5 muscarinic receptor agonists, primary screen, CHO-K1 cells, Fluo-8 calcium fluorescence; CHO-K1 hM5 cells; 0% DMSO wells, 100% maximal acetylcholine response; activation, % at 3 µM; 360,000 tested, 0.19% active;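 active = activation above the run's mean over test compounds plus 3 SD, cut at about 23% in these data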;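 also: signal is peak over basal fluorescence ratio across the kinetic read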
CHRM4 antagonist – human M4 muscarinic receptor antagonists, primary screen, CHO cells, Fluo-8 calcium fluorescence; Muscarinic acetylcholine receptor M4 (Homo sapiens), P08173; CHO-hM4 cells, ACh EC80; inhibition, % at 3 µM; 360,000 tested, 0.73% active;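 active = inhibition above its plate's cutoff, the mean inhibition of sample wells plus 3 SD, cut at about 27% in these data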
Hits are given with their value; – = inactive.

SMILES	CHRM4 PAM	M5 antag	M4 ag	CHRM5 PAM	M5 ag	CHRM4 antagonist
O=C(COC(=O)CNC(=O)c1ccc(Br)o1)Nc1ccc2c(c1)OCCO2	–	–	–	–	–	–
CC(=O)N1c2ccccc2Oc2cc3ccccc3cc21	–	–	–	–	–	–
O=C(Oc1ccc2cccc(OC(=O)N3CCOCC3)c2c1)N1CCOCC1	–	–	–	19.4	–	–
O=C(O)c1ccccc1C(=O)Nc1ccccn1	–	–	–	–	–	–
CCOC(=O)N1CCC(NC(=S)Nc2ccc3nc(N4CCN(CC)CC4)cc(C)c3c2)CC1	–	–	–	–	–	37
CC(=O)c1sc(Nc2ccc(Oc3ccccc3)cc2)nc1C	–	–	–	–	–	34
Cn1c(N)c(N2CCCCC2)c(=O)n(CC(=O)Nc2ccc(Cl)c(Cl)c2)c1=O	–	–	–	19.0	–	–
O=C(COc1cc2oc(=O)cc(-c3ccccc3)c2cc1Cl)NCc1ccccn1	–	–	–	–	–	–
CNC(C)C(=O)NC(C(=O)N1CCCC1C(=O)Nc1ccc2[nH]ccc2c1)C(C)C (stereo unspecified)	–	–	–	–	–	–
CC1(C(=O)O)COC(c2ccc(Cl)cc2)OC1 (stereo unspecified)	–	–	–	–	–	–
CC(C)Cn1c(=O)oc2ccccc21	20	–	–	–	–	–
O=S(=O)(Nc1cccc2cccnc12)c1ccccc1	–	–	–	–	–	42
CCOC(=O)c1c(NC(=O)CN(CC)CC)sc2c1CCN(C(=O)OCC)C2	–	–	–	–	–	–
Nc1c(O)cccc1C(=O)O	–	–	–	–	–	–
COc1ccc(C(c2nnnn2C(C)(C)C)N2CCN(C/C=C/c3ccccc3)CC2)cc1 (stereo unspecified)	–	–	–	–	–	–
Nc1[nH]c2cc([N+](=O)[O-])ccc2c1-c1ccccn1	–	31.7	54.3	–	26.0	–
O=[N+]([O-])c1ccc(CSc2nnc(-c3cccnc3)o2)cc1	–	–	–	22	–	–
COc1ccccc1Cc1c(-c2ccc(C#N)cc2)nc2c(Cl)cc(C(F)(F)F)cn12	–	–	–	–	–	–
CS(=O)(=O)c1ccc(NC(=O)c2cc3c(cc2Cl)N2CCCCCC2=NS3(=O)=O)cc1	–	–	–	–	–	–
O=C(CN1C(=O)NC2(CCCCC2)C1=O)N1CCN(S(=O)(=O)c2ccc(F)c(F)c2F)CC1	–	–	–	–	–	–
CN1CCN(CCn2c(=S)[nH]c3ccccc3c2=O)CC1	–	33	–	–	–	–
COc1ccc(-c2nn(-c3ccccc3)cc2C(=O)N2CCN(C(=O)c3ccco3)CC2)cc1	–	–	–	–	–	–
CCOC(=O)C1CCN(CC(=O)Nc2cc(S(=O)(=O)N3CCOCC3)ccc2C)CC1	–	–	–	19	–	–
COc1ccc(OC)c(NC(=O)CSc2nc(C)cs2)c1	45.5	–	–	–	–	–
O=C1CCCN1CCCNS(=O)(=O)c1cccs1	–	–	–	–	–	–
CC(C)[C@H](NC(=O)c1ccccc1)C(=O)Nc1ccc2c(c1)OCO2	–	–	–	–	–	–
COC(=O)C1=C(N)Oc2cc(C)n(C)c(=O)c2C1c1ccc(Cl)c(Cl)c1 (stereo unspecified)	–	–	–	–	–	–
CCN1CCN(c2ccc(S(=O)(=O)N3CCOCC3)cc2NC(=O)CCOc2ccccc2)CC1	–	29	–	–	–	–
